Source: the RNAGym collection of RNA variant scans (doi:10.1126/science.aae0568)
This sample holds only a part of the variants without activity.

B1: tRNA (parent)
chain: GUUCCGUUGGCGUAAUGGUAACGCGUCUCCCUCCUAAGGAGAAGACUGCGGGUUCGAGUCCCGUACGGAACG

Variants of: B1
Test: yeast fitness relative to wild type (ratio to wild type); higher = fitter; tRNA-Arg(CCU), competitive growth, 37 C, YPD
Summary of the method: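 For this measurement, the tRNA-Arg(CCU) gene was varied by chemical synthesis at a 3% per-site mutation rate across 69 sites, and each variant was placed at the native genomic locus in Saccharomyces cerevisiae. The pooled strains went through a 24-hour competition in YPD at 37°C in six parallel replicates, with amplicons from start and end populations read by 100-nucleotide paired-end sequencing. Darwinian fitness relative to wild type followed from the change in each genotype's frequency. Genotypes needed ≥ 100 starting reads, and estimates < 0.5 were set to 0.5.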

| Variant | yeast fitness |
| --- | --- |
| C24A A42U G44A | 0.581 |
| G23C C34U A36U C49A C66U | ≤ 0.5 |
| G23C A37G G44C A45C G50A C55G C66A | ≤ 0.5 |
| G23U C30A C55G A57C C62G G68C | ≤ 0.5 |
| G23C U35G A42U | ≤ 0.5 |
| C24A C30U C34A A45G A57U C62U | ≤ 0.5 |
| C24A C33U A57U U59G | ≤ 0.5 |
| G23C A43U G56A | 0.628 |
| G23C G51A | 0.671 |
| C24A C31U G56C | ≤ 0.5 |
| G23C C55G C60A | ≤ 0.5 |
| C24A C29G C60U | ≤ 0.5 |
| G23U C24G C62A | ≤ 0.5 |
| C24A C27U C29G G44C U59C G67A | ≤ 0.5 |
| G23C C29U | 0.604 |
| G23C C29A | 0.548 |
| C24A A45G U54C C62U | ≤ 0.5 |
| G23C C24U | 0.61 |
| G23C C24G | 0.783 |
| G23C C49G A57G A70U | ≤ 0.5 |
| G23C C31A A36U A70C | 0.557 |
| C24A A42G C49U U59G C62A | 0.547 |
| G23C U59G C60G | ≤ 0.5 |
| G23C C29A C49U | 0.596 |

| Variant | yeast fitness |
| --- | --- |
| G23C U26C C27U A42U | 0.566 |
| G23C A42C | 0.721 |
| G23C A37C G52C C66G A69C | 0.612 |
| C24A A43G G52A G58A | ≤ 0.5 |
| G23C A37C C46G C66U | ≤ 0.5 |
| C24A A57C | ≤ 0.5 |
| C24A A57G | 0.601 |
| C24A C31U C55A C60A | ≤ 0.5 |
| G23C C24G G50A | 0.585 |
| C24A C30U G38C G58C | ≤ 0.5 |
| G23C C31U C55A | ≤ 0.5 |
| C24A A37C G38A A65G C66U | ≤ 0.5 |
| C24A A65C | 0.725 |
| C24A C31U G38A G58C | ≤ 0.5 |
| G23C A42U C49G A65U | ≤ 0.5 |
| G23C C30G G67A | ≤ 0.5 |
| G23A U26A C30U A40U G44A U59A | ≤ 0.5 |
| G23C U54A | ≤ 0.5 |
| G23C U54G | ≤ 0.5 |
| G23C C27A G56A A57U A69U | ≤ 0.5 |
| C24A C31U A42C G50A | ≤ 0.5 |
| G23C C24G C34G U64A | ≤ 0.5 |
| G23A U35G G58A | ≤ 0.5 |
| C24A A36U A37C | ≤ 0.5 |

| Variant | yeast fitness |
| --- | --- |
| G23A U28C C30A C46U A70U | ≤ 0.5 |
| C24A A40G | 0.551 |
| C24A A40C | 0.658 |
| G23C A69C | 0.612 |
| G23C A69U | 0.737 |
| C24A A57C C61G | ≤ 0.5 |
| C24A C31U A42C A65C | ≤ 0.5 |
| G23A U47C | 0.781 |
| C24A C29G A45G C62A A69C | 0.52 |
| G23C C31G G38C | ≤ 0.5 |
| C24A C30G | ≤ 0.5 |
| G23C C31G C33A A57U U59A G63A | ≤ 0.5 |
| G23C C31G A40U G51A | 0.656 |
| C24A C27U C29G G44C G68C | ≤ 0.5 |
| C24A C29U G50A | ≤ 0.5 |
| C24A C29G A43C C60U | 0.648 |
| G23C C29U C49A | ≤ 0.5 |
| C24A A43G A65C | ≤ 0.5 |
| G23C C29A A45U | ≤ 0.5 |
| C24A C29G G51C U54A | ≤ 0.5 |
| G23C A42G G67A | ≤ 0.5 |
| G23C C49U C55G | ≤ 0.5 |
| G23A U26G C61U A69C | 0.793 |
| G23C A37U U47C U54C C66U | ≤ 0.5 |

| Variant | yeast fitness |
| --- | --- |
| G23C G44C C46U G58A | ≤ 0.5 |
| C24A | 0.747 |
| C24A C33A C46U G67U | ≤ 0.5 |
| G23A G56C | 0.65 |
| G23C U47A | 0.705 |
| G23C U47C | 0.681 |
| G23C C46A G56A C62U | 0.758 |
| G23C C33A | ≤ 0.5 |
| C24A C31A G63U U64G | ≤ 0.5 |
| C24A A69C | 0.724 |
| C24A A69U | 0.752 |
| G23C G38C G52C G58A | ≤ 0.5 |
| G23C A65G | 0.587 |
| G23C A65C | 0.619 |
| C24A A40G C49A A65C | ≤ 0.5 |
| G23C U59A | 0.704 |
| G23C G48A | 0.668 |
| G23C G48C | 0.686 |
| G23C G39C G67A | ≤ 0.5 |
| G23A U32C A42G U54G C62U | ≤ 0.5 |
| G23C U32C A45U | 0.605 |
| G23C C49U | 0.71 |
| G23C G56A A57G | ≤ 0.5 |
| G23C A42C U47A C49G A69U A70U | ≤ 0.5 |

| Variant | yeast fitness |
| --- | --- |
| C24A C30U A65G A69U | ≤ 0.5 |
| G23A G68C | 0.746 |
| G23A G68U | 0.641 |
| G23C G52A | ≤ 0.5 |
| G23C G52C | 0.523 |
| C24A C33G A40C C55U G67A | ≤ 0.5 |
| G23C G50A C61U | ≤ 0.5 |
| G23C C31A | 0.633 |
| G23C C31G | 0.654 |
| G23C C29A G38A | ≤ 0.5 |
| G23U C33G G58C | ≤ 0.5 |
| G23C C27G C31A A45U G67A | ≤ 0.5 |
| G23U G63A | 0.609 |
| G23C C60U | ≤ 0.5 |
| G23C C60A | 0.72 |
| G23C C60G | ≤ 0.5 |
| G23A U28A C30U A40C G52C G67A | ≤ 0.5 |
| G23U U28G G50A | ≤ 0.5 |
| C24A C29U C61U C66G | 0.544 |
| G23C C55G A69U | ≤ 0.5 |
| G23C C30G A65C | ≤ 0.5 |
| C24A C27A U28A C49U C55A | ≤ 0.5 |
| G23C A45U G51C | ≤ 0.5 |
| G23C A57G G63C A65U | ≤ 0.5 |

| Variant | yeast fitness |
| --- | --- |
| G23C C27G C61U C66U | ≤ 0.5 |
| G23C C27G U53C C62A | 0.619 |
| G23C C27A A45G G51C G68A | 0.701 |
| G23C C24U A36G A57U G63A | ≤ 0.5 |
| G23C C55G G67A | 0.526 |
| G23C U54C U64A G68A | ≤ 0.5 |
| G23U A43G | 0.758 |
| G23U A43C | 0.605 |
| C24A C27U U54C U59C | 0.551 |
| G23A U28A C30U A40U G52C G67A | 0.63 |
| G23C C60G G68C | ≤ 0.5 |
| C24A A43G U54C | 0.606 |
| G23U U28G | 0.552 |
| G23U A42C | 0.74 |
| C24A A36U C61U G67U | 0.608 |
| G23A U54C | 0.533 |
| G23A U54A | 0.605 |
| C24A C29G C33G | 0.619 |
| G23U A40G | 0.682 |
| C24A C30U C62U | 0.511 |
| C24A A37G C55U C60G | ≤ 0.5 |
| G23C A43U C61U G68A | 0.52 |
| G23C G38C C49G | 0.534 |
| G23C U28G A42U U59A | ≤ 0.5 |

| Variant | yeast fitness |
| --- | --- |
| C24A A43U G52A | ≤ 0.5 |
| G23C U28A G39A G48A C61G C66G | ≤ 0.5 |
| G23U C24G C27U A69C | ≤ 0.5 |
| C24A A45U | 0.57 |
| C24A A45G | 0.626 |
| C24A C33A G51C C62U | ≤ 0.5 |
| C24A C31G C66A | ≤ 0.5 |
| C24A A40G C49A | ≤ 0.5 |
| C24A A70C | 0.8 |
| C24A C29G A45G U54A | ≤ 0.5 |
| G23C C27U A45G G52A G58A | ≤ 0.5 |
| G23C U32A A69C | ≤ 0.5 |
| G23A U28C C30A | ≤ 0.5 |
| G23C G67C | 0.58 |
| G23A U32C | 0.628 |
| C24A C27U C61A | ≤ 0.5 |
| G23C C49U G52C C60U C61G | ≤ 0.5 |
| C24A C29G U35A A57U | 0.515 |
| G23C C27G C31U | ≤ 0.5 |
| G23C A57G | 0.677 |
| G23C G50C G63C G67A | 0.64 |
| C24A A36C A37C C46U C62G | ≤ 0.5 |
| C24A C27G C29G G52C | 0.996 |
